Test [1] deals with DU-145. As to the kind of experiment: Antiproliferative activity against human DU145 cells after 72 hrs by MTS assay. It is filed as functional, cell-based. The note with it: DU-145, 72 h. An outline of the steps: (§1)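 Cells seeded at 2000 per well, exposed to varying compound concentrations for 72 h. Viability read by MTS assay. IC50 values are means of two separate experiments, each run in triplicate.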
Background: Tetrazolium dyes change colour on reduction, which living cells bring about.

The subject of test [2] is MCF7. The test can be described thus: Antiproliferative activity against human MCF7 cells after 72 hrs by MTS assay. It is filed as functional, cell-based. The conditions noted are these: MCF7, 72 h. In a few lines: as §1
Test [3] concerns PC-3. The test can be described thus: Antiproliferative activity against human PC3 cells after 72 hrs by MTS assay. It is filed as functional, cell-based. The note with it: PC-3, 72 h. In a few lines:
as §1

Test [4] deals with LNCaP. As to the kind of experiment: Antiproliferative activity against human LNCaP cells after 72 hrs by MTS assay. It is filed as functional, cell-based. An outline of the steps:
as §1

Test [5] deals with Signal transducer and activator of transcription 3 (Homo sapiens) (UniProt P40763). The test can be described thus: Inhibition of STAT3 binding to DNA.
Signal transducer and activator of transcription 3 (Homo sapiens), sequence (P40763 whole entry): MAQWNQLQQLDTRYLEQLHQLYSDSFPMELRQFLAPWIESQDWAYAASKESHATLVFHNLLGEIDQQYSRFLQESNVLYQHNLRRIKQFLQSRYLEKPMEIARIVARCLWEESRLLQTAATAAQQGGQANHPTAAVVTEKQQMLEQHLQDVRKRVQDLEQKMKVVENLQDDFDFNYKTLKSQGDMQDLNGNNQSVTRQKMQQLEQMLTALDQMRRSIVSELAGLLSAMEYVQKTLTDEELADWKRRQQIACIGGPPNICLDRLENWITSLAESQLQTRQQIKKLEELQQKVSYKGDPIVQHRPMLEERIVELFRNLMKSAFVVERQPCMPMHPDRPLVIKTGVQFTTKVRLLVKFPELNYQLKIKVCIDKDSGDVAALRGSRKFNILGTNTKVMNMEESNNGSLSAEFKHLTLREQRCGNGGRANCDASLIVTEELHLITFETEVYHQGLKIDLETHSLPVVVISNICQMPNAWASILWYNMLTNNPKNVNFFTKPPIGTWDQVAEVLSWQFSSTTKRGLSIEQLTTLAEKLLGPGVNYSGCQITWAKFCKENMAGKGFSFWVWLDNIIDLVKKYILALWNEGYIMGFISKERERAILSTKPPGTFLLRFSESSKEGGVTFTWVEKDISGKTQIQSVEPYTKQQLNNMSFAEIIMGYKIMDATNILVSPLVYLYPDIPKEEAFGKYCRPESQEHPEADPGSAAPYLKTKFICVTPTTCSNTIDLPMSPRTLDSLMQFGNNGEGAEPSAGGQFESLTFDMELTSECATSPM

The source made the active and inactive calls. The rule behind the calls is not given here. A value given as a limit tells only on which side of the number the result lay.

In the case of `CC(=O)c1cccc2c1C(=O)c1cccc(O)c1C2=O`, the IC50 (commonly the concentration needed to halve the response being measured) stood at 16.2 µM in test [1], 88.5 µM in test [2], 13.4 µM in test [3] and 34.1 µM in test [4].

As for `CC(=O)c1cccc2c1C(=O)c1c(O)cccc1C2=O`, the figures for the half-maximal inhibitory concentration (IC50) in test [1], in test [3] and in test [4] were 31.5 µM, 32.4 µM and 31.5 µM, respectively.

Turning to `COc1cccc2c1C(=O)c1cccc(C(C)=O)c1C2=O`, the IC50 in test [1], in test [3] and in test [4] was greater than 100 µM throughout.

For `C[C@@H]1CC(=O)c2c(ccc3c2C(=O)c2cccc(O)c2C3=O)C1` [OCHROMYCINONE], in test [5], the outcome was Active. Moreover, the IC50 turned out to be 12.2 µM in test [1], 124 µM in test [2] and 18.7 µM in test [3].

For the molecule `COc1cccc2c1C(=O)c1c(C(C)=O)cccc1C2=O`, the half-maximal inhibitory concentration (IC50) in test [1], in test [3] and in test [4] was greater than 100 µM each time.
